Test results taken from ChEMBL document CHEMBL1130667, “Discovery of an imidazopyridine-containing 1,4-benzodiazepine nonpeptide vitronectin receptor (alpha v beta 3) antagonist with efficacy in a restenosis model” (Bioorg Med Chem Lett, 1998).

Key:
HEK293 = test: Antagonistic activity was measured by the adhesion of HEK 293 cells transfected with human alphaV-beta3 to vitronectin-coated plates; format: functional, cell-based
How it was run: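 HEK 293 cells transfected with human αvβ3 are allowed to adhere to vitronectin-coated plates. IC50 comes from two experiments run in triplicate, with an internal reference standard included.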

Integrin alpha-V/beta-3 = Integrin alpha-V/beta-3 (Homo sapiens, UniProt P05106+P06756); test: Antagonistic activity for human vitronectin receptor (alphaV-beta3) from platelets; format: functional
Integrin alpha-V/beta-3, sequence (P05106 27-788 limits assumed): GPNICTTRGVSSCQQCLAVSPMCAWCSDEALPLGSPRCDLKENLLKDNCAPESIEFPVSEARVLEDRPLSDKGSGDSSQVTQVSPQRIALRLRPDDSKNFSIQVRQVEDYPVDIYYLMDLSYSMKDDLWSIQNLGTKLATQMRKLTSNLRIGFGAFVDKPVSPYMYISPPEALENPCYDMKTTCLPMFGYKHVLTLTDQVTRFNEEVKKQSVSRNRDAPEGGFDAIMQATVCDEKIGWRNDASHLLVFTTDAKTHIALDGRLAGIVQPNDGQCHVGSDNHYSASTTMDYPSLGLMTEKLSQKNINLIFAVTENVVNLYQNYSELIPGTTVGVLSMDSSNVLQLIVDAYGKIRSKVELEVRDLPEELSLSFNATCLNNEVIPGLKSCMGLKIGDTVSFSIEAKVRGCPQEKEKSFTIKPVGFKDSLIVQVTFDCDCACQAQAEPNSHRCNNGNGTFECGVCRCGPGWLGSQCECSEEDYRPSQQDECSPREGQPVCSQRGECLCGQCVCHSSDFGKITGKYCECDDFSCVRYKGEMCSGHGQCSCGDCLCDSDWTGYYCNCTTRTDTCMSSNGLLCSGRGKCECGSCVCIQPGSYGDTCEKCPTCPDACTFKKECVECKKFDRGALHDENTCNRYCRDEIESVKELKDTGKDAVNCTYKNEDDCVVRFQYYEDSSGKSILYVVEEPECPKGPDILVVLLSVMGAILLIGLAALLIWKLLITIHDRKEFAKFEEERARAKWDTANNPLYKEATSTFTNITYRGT
Integrin alpha-V/beta-3, sequence (P06756 31-889 limits assumed): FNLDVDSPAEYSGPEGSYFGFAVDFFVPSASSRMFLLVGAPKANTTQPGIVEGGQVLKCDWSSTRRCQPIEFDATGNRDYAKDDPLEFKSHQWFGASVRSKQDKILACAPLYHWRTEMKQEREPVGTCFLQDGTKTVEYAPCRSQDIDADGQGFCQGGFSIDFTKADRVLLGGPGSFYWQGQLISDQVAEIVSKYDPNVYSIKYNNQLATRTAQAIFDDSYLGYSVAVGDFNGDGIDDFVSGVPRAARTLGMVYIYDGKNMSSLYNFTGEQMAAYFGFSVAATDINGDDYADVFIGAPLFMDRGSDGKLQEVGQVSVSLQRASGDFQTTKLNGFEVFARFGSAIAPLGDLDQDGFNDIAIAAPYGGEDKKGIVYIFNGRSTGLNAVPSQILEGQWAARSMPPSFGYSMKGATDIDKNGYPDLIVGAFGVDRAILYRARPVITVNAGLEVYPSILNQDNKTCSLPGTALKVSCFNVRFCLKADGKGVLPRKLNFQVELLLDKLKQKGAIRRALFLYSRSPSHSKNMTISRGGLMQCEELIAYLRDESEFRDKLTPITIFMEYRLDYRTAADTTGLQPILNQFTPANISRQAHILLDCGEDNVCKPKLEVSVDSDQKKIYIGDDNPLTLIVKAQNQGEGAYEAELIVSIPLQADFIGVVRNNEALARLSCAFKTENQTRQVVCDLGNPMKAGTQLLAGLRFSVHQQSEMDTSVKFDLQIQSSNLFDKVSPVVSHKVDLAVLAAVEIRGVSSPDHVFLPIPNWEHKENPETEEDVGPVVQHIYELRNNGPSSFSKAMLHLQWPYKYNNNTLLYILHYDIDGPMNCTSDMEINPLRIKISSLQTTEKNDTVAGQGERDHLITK
Integrin alpha-V/beta-3, sequence (P06756 891-1048 limits assumed): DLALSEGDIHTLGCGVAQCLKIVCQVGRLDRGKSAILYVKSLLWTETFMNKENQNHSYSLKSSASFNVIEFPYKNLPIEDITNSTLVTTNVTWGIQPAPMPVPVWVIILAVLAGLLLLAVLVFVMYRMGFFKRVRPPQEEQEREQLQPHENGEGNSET
How it was run: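 Competitive binding to human αvβ3 purified from platelets; a tritiated RGD peptide is the displaced ligand. Ki values are the means of two to three separate experiments, with typical assay variability of ±10%.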

[1] = Biological half-life measured in plasma of rat; format: ADME, organism-based
[2] = Oral bioavailability in rat; format: ADME, organism-based; conditions: in vivo
Rattus norvegicus [3] = organism: Rattus norvegicus; test: Compound was measured for in vitro efficacy in blocking vitronectin-induced migration of rat aortic smooth muscle cells (RASMC); format: functional, cell-based
[4] = (§1) Plasma clearance was measured in rat; format: ADME, organism-based; conditions: plasma
[5] = Biological half-life measured in plasma of rat; 22-25; format: ADME, organism-based
[6] = Bioavailability was measured in rat after oral administration; 2-4; format: ADME, organism-based; conditions: in vivo, read-out: Bioavailabiility
Rattus norvegicus [7] = organism: Rattus norvegicus; test: as §1; format: ADME, organism-based; conditions: in vivo
[8] = Bioavailability was measured in rat after oral administration; 3-7; format: ADME, organism-based; conditions: in vivo, read-out: Bioavailabiility
[9] = Biological half-life measured in plasma of rat; 9-16; format: ADME, organism-based
Rattus norvegicus [10] = organism: Rattus norvegicus; test: Maximum plasma concentration of compound was measured in rat; format: ADME, organism-based; conditions: in vivo

| SMILES | IC50 (HEK293) [nM] | Ki (Integrin alpha-V/beta-3) [nM] | IC50 (Rattus norvegicus [3]) [nM] | clearance [4] [mL/min/kg] | further results |
| --- | --- | --- | --- | --- | --- |
| Cc1ccc2nc(CN(C)C(=O)c3ccc4c(c3)CNC(=O)[C@H](CC(=O)O)N4)nc-2[nH]1 | 2500 | 10 | – | – | – |
| CN(Cc1nc2ccc[nH]c-2n1)C(=O)c1ccc2c(c1)CN(C)C(=O)[C@H](CC(=O)O)N2 | 270 | 3 | – | – | – |
| Cc1ccc2nc(CNC(=O)c3ccc4c(c3)CN(C)C(=O)[C@H](CC(=O)O)N4)nc-2[nH]1 | 9000 | 45 | 1600 | 1.8 | half-life [1]: 92 min; bioavailability [2]: 8% |
| Cc1cc(C)c2[nH]c(CN(C)C(=O)c3ccc4c(c3)CN(C)C(=O)[C@H](CC(=O)O)N4)nc2n1 | – | 710 | – | – | – |
| Cc1ccc2[nH]c(CN(C)C(=O)c3ccc4c(c3)CN(C)C(=O)[C@H](CC(=O)O)N4)nc2n1 | 450 | 3 | 170 | 17 | half-life [5]: 25 min; bioavailability [6]: 4%; clearance (Rattus norvegicus [7]): 19 mL/min/kg |
| CN(Cc1nc2ncncc2[nH]1)C(=O)c1ccc2c(c1)CN(C)C(=O)[C@H](CC(=O)O)N2 | 5000 | 23 | – | – | – |
| CN(Cc1nc2ccccc2[nH]1)C(=O)c1ccc2c(c1)CN(C)C(=O)[C@H](CC(=O)O)N2 | – | – | 370 | 35 | bioavailability [8]: 7%; half-life [9]: 16 min; Cmax (Rattus norvegicus [10]): 819 ng/mL |
| Cc1ccc2[nH]c(CNC(=O)c3ccc4c(c3)CNC(=O)[C@H](CC(=O)O)N4)nc2n1 (racemic) | 20000 | 90 | – | – | – |
| COCCN1Cc2cc(C(=O)NCc3nc4ccc(C)[nH]c-4n3)ccc2N[C@@H](CC(=O)O)C1=O (racemic) | 10000 | 50 | – | – | – |
| CN(Cc1nc2cc[nH]nc-2n1)C(=O)c1ccc2c(c1)CN(C)C(=O)[C@H](CC(=O)O)N2 (racemic) | 1500 | 19 | – | – | – |
| CC(C)N1Cc2cc(C(=O)N(C)Cc3nc4ncccc4[nH]3)ccc2N[C@@H](CC(=O)O)C1=O (racemic) | 2000 | 4 | – | – | – |
| Cc1ccc2[nH]c(CNC(=O)c3ccc4c(c3)CN(Cc3ccccc3)C(=O)[C@H](CC(=O)O)N4)nc2n1 (racemic) | – | 60 | – | – | – |
| Cc1ccc2nc(CN(C)C(=O)c3ccc4c(c3)CN(Cc3ccccc3)C(=O)[C@H](CC(=O)O)N4)nc-2[nH]1 (racemic) | 160 | 13 | – | – | – |
| COCCN1Cc2cc(C(=O)N(C)Cc3nc4ncccc4[nH]3)ccc2N[C@@H](CC(=O)O)C1=O (racemic) | 500 | 2.5 | 230 | 31 | half-life [1]: 25 min; bioavailability [2]: 4%; Cmax (Rattus norvegicus [10]): 692 ng/mL |
| CN(Cc1nc2ccc[nH]c-2n1)C(=O)c1ccc2c(c1)CN(CCC(C)(C)C)C(=O)[C@H](CC(=O)O)N2 (racemic) | 250 | 2.5 | 470 | 55 | half-life [1]: 14 min; bioavailability [2]: < 1%; Cmax (Rattus norvegicus [10]): 555 ng/mL |
